This note sets out measurements from ChEMBL document CHEMBL1141083, “Development of human calcitonin gene-related peptide (CGRP) receptor antagonists. 1. Potent and selective small molecule CGRP antagonists. 1-[N2-[3,5-dibromo-N-[[4-(3,4-dihydro-2(1H)-oxoquinazolin-3-yl)-1-piperidinyl]carbonyl]-D-tyrosyl]-l-lysyl]-4-(4-pyridinyl)piperazine: the first CGRP antagonist …” (J Med Chem, 2005).

One may read the IC50 as the concentration that inhibits the measured activity by half.

For test [1], the target named is T1, Calcitonin gene-related peptide type 1 receptor (Homo sapiens, UniProt O60894+Q16602). The experiment in a line: Affinity against human calcitonin gene related peptide receptor (1 uM) expressed in SK-N-MC cells using [125I]-CGRP as radioligand after 180 minutes of incubation at pH 7.40. The test is classed as cell-based. The gist of the method: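 SK-N-MC cell membranes, frozen at -80 °C in Tris/BSA/bacitracin buffer, then diluted 1:10 in assay buffer (50 mM Tris, 150 mM NaCl, 5 mM MgCl2, 1 mM EDTA, pH 7.40). Filtered, gamma counted, nonspecific binding with 1 μM human α-CGRP. IC50 by one-site nonlinear regression; at least three experiments in triplicate.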

The target in test [2] is Calcitonin gene-related peptide type 1 receptor (Rattus norvegicus, UniProt Q63118). The experiment in a line: Affinity against calcitonin gene related peptide receptor (1 uM) in rat spleen using [125I]CGRP as radioligand after 180 minutes of incubation at pH 7.40. The test is classed as tissue-based. The gist of the method: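 Membrane homogenates of marmoset or rat spleen, diluted 1:10 in assay buffer (50 mM Tris, 150 mM NaCl, 5 mM MgCl2, 1 mM EDTA, pH 7.40). Incubated 180 min at ambient temperature with 50 pM 125I-CGRP and increasing test concentrations, then filtered on PEI-treated GF/B filters and gamma counted. Nonspecific binding defined with 1 μM human α-CGRP. IC50 from one-site nonlinear regression.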

In test [3] the target is T1, Calcitonin gene-related peptide type 1 receptor. Put plainly: Antagonistic activity against calcitonin gene related peptide receptor determined by measuring the formation of cyclic AMP in SK-N-MC cells. The test is classed as functional, cell-based. To be noted: read-out: pA2 (converted).

T1 sequence (Q16602 whole entry, one chain of several): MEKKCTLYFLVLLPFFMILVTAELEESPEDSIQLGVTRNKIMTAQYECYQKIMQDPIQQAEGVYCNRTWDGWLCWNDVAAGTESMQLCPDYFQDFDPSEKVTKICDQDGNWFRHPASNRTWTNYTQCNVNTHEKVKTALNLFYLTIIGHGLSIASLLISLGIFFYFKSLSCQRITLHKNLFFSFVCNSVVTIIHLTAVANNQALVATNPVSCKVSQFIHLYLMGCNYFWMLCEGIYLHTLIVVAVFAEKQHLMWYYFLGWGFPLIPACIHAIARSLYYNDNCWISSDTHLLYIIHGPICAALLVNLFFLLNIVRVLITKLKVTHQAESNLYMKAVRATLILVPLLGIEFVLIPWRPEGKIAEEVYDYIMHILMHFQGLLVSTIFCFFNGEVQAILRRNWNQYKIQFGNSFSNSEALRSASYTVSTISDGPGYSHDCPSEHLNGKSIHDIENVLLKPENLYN
Sequence of Calcitonin gene-related peptide type 1 receptor (Rattus norvegicus, UniProt Q63118) (Q63118 whole entry): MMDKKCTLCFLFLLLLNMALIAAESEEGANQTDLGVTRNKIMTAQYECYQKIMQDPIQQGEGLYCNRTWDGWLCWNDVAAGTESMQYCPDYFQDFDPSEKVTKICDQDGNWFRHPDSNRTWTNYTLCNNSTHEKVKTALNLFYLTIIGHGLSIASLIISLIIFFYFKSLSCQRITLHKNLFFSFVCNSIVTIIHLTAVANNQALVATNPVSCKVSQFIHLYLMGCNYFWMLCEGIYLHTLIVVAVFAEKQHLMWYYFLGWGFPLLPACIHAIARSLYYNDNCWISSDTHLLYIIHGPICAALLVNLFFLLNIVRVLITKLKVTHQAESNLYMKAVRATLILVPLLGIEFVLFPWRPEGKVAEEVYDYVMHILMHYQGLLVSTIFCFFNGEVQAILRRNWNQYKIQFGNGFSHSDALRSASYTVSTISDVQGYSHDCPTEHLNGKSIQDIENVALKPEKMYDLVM

With `NCCCC[C@@H](NC(=O)[C@H](Cc1cc(Br)c(N)c(Br)c1)NC(=O)CCCc1ccccc1)C(=O)N1CCN(c2ccncc2)CC1`, the IC50 in test [1] turned out to be 10.3 µM. Still for that read-out and setting: then `COc1ccccc1CCNC(=O)N[C@@H](Cc1cc(Br)c(O)c(Br)c1)C(=O)N[C@H](CCCCN)C(=O)N1CCN(c2ccncc2)CC1`, with 1 µM; and `NCCCC[C@@H](NC(=O)[C@H](Cc1cc(Br)c(N)c(Br)c1)NC(=O)CCCc1ccccc1)C(=O)N1CCN(c2ccccc2)CC1`, with > 300 µM. For the molecule `NCCCC[C@@H](NC(=O)[C@H](Cc1cc(Br)c(O)c(Br)c1)NC(=O)N1CCC(n2c(O)nc3ccccc32)CC1)C(=O)N1CCN(c2ccncc2)CC1`, the IC50 in test [2] is 56.7 nM; in test [1], 0.0002 µM. In addition, the Kb in test [3] is 0.0794 nM.

On to `NCCCC[C@@H](NC(=O)[C@H](Cc1cc(Br)c(O)c(Br)c1)NC(=O)N1CCC(n2cc(-c3ccccc3)[nH]c2=O)CC1)C(=O)N1CCN(c2ccncc2)CC1`, for which, in test [1], the IC50 came to 5e-05 µM. Regarding `COc1ccccc1N1CCN(C(=O)N[C@@H](Cc2cc(Br)c(O)c(Br)c2)C(=O)N[C@H](CCCCN)C(=O)N2CCN(c3ccncc3)CC2)CC1`, in test [1], the half-inhibitory concentration (IC50) turned out to be 0.226 µM. Still for that read-out and setting: then `NCCCC[C@H](NC(=O)[C@@H](Cc1cc(Br)c(O)c(Br)c1)NC(=O)CCCc1ccccc1)C(=O)NCCc1ccccc1`, with > 300 µM; and `NCCCC[C@@H](NC(=O)[C@H](Cc1cc(Br)c(N)c(Br)c1)NC(=O)CCCc1ccccc1)C(=O)N1CCNCC1`, with > 300 µM. Regarding `COc1ccccc1C1CCN(C(=O)N[C@@H](Cc2cc(Br)c(O)c(Br)c2)C(=O)N[C@H](CCCCN)C(=O)N2CCN(c3ccncc3)CC2)CC1`, the IC50 in test [1] was determined as 0.25 µM. The same measure, in the same setting: the same measure for `NCCCC[C@@H](NC(=O)[C@H](Cc1cc(Br)c(O)c(Br)c1)NC(=O)CCCc1ccccc1)C(=O)NCCc1ccccc1`: 17 µM; for `NCCCC[C@@H](NC(=O)[C@H](Cc1cc(Br)c(N)c(Br)c1)NC(=O)CCCc1ccccc1)C(=O)NCCc1ccccc1`: 40 µM. `NCCCC[C@@H](NC(=O)[C@H](Cc1cc(Br)c(O)c(Br)c1)NC(=O)N1CCC(n2c(=O)oc3ccccc32)CC1)C(=O)N1CCN(c2ccncc2)CC1`: in test [1], the IC50 stood at 0.044 µM. Further, in test [3], the Kb is 10 nM. For `COc1cccc(CCNC(=O)N[C@@H](Cc2cc(Br)c(O)c(Br)c2)C(=O)N[C@H](CCCCN)C(=O)N2CCN(c3ccncc3)CC2)c1`, the IC50 in test [2] stood at 70500 nM; in test [1], 0.2 µM. Moreover, the Kb in test [3] is 126 nM. `NCCCC[C@@H](NC(=O)[C@@H](Cc1cc(Br)c(O)c(Br)c1)NC(=O)CCCc1ccccc1)C(=O)NCCc1ccccc1`: the IC50 in test [1] was > 300 µM. On to `NCCCC[C@@H](NC(=O)[C@H](Cc1cc(Br)c(O)c(Br)c1)NC(=O)N1CCC(N(C(N)=O)c2ccccc2)CC1)C(=O)N1CCN(c2ccncc2)CC1`, for which the IC50 in test [1] was 0.0047 µM. Besides, the Kb in test [3] was 0.794 nM.

Turning to `COc1ccccc1CCNC(=O)N[C@@H](Cc1cc(Br)c(O)c(Br)c1)C(=O)N[C@H](CCCCN)C(=O)NCCc1ccccc1`, the IC50 in test [1] came to 13 µM. Same read-out and setting: then `NCCCC[C@H](NC(=O)[C@H](Cc1cc(Br)c(O)c(Br)c1)NC(=O)CCCc1ccccc1)C(=O)NCCc1ccccc1`, with > 300 µM; and `NCCCC[C@@H](NC(=O)[C@H](Cc1cc(Br)c(N)c(Br)c1)NC(=O)CCCc1ccccc1)C(=O)Nc1ccccc1`, with 50 µM. Consider `NCCCC[C@@H](NC(=O)[C@H](Cc1cc(Br)c(O)c(Br)c1)NC(=O)N1CCC(N2Cc3ccccc3NC2=O)CC1)C(=O)N1CCN(c2ccncc2)CC1`, for which the IC50 in test [2] was found to be 6.4 nM. In the case of `NCCCC[C@@H](NC(=O)[C@H](Cc1cc(Br)c(N)c(Br)c1)NC(=O)CCc1ccccc1)C(=O)NCCc1ccccc1`, the IC50 in test [1] amounted to 196 µM.
